The values below come from ChEMBL document CHEMBL1141484, “Radiosyntheses of two positron emission tomography probes: [11C]Oseltamivir and its active metabolite [11C]Ro 64-0802” (Bioorg Med Chem Lett, 2008).

The series in a line: Ratio of drug level in brain to blood in iv dosed mouse. Format: ADME, organism-based. The note with it: brain/whole blood, read-out: BBR. Put shortly: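 Brain/blood radioactivity ratio was taken from decay-corrected %ID/g tissue in whole brain and blood. Samples came from male Wister mice (30 g, 7 weeks) given the 11C tracer iv by tail vein (average 20 MBq/400 µL). Mice were sacrificed at 1–60 min after injection, three per time point.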

Consider `CCOC(=O)C1=C[C@@H](OC(CC)CC)[C@H](N[11C](C)=O)[C@@H](N)C1`, for which the Kp was 0.07. The result for `CCC(CC)O[C@@H]1C=C(C(=O)O)C[C@H](N)[C@H]1N[11C](C)=O` reads 0.06.
